In ChEMBL document CHEMBL4265995, “Chaetolines A and B, Pyrano[3,2- f]isoquinoline Alkaloids from Cultivation of Chaetomium sp. in the Presence of Autoclaved Pseudomonas aeruginosa” (2018) one finds MIC data, which are given here for 2 compounds.

Common to all, as to format: functional
The subject of one assay is L5178Y. In words: Cytotoxicity against mouse L5178Y cells by MTT assay. In a few lines: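 MTT viability assay on L5178Y mouse lymphoma cells, compared with untreated controls. Negative controls were media containing 0.1% ethylene glycol monomethyl ether/DMSO. Three independent experiments, each in triplicate.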
The next assay has as its system Pseudomonas aeruginosa. In words: Antibacterial activity against Pseudomonas aeruginosa ATCC 27853 after 24 hrs by CLSI method. The following applies: ATCC 27853, 24 h. In a few lines: (§1)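 Broth microdilution in 96-well plates, using a medium of 1.75% w/v acid digest of casein and 0.15% w/v starch. Compounds came from a 10 mg/mL DMSO stock. Serial 2-fold dilutions started at 64 μg/mL, with DMSO diluted along with the compounds (0.64% final at the top concentration). Plates were incubated 24 h at 37 °C and read by visual inspection. Moxifloxacin and rifampicin were the positive controls.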

The subject of assay [1] is Acinetobacter baumannii. In words: Antibacterial activity against Acinetobacter baumannii BAA1605 after 24 hrs by CLSI method. The following applies: BAA1605, 24 h. Put shortly: as §1
Assay [2] deals with Acinetobacter baumannii. In words: Antibacterial activity against Acinetobacter baumannii BAA747 after 24 hrs by CLSI method. As to conditions: BAA747, 24 h. Put shortly:
as §1

The next assay concerns Escherichia coli. The assay can be described thus: Antibacterial activity against Escherichia coli ATCC 25922 after 24 hrs by CLSI method. As to conditions: ATCC 25922, 24 h. Put shortly:
as §1

The next assay concerns Klebsiella pneumoniae. The assay can be described thus: Antibacterial activity against Klebsiella pneumoniae ATCC 13883 after 24 hrs by CLSI method. The following applies: ATCC 13883, 24 h. Put shortly:
as §1

In assay [3] the test system is Staphylococcus aureus. The assay can be described thus: Antibacterial activity against Staphylococcus aureus ATCC 29213 after 24 hrs by CLSI method. The following applies: ATCC 29213, 24 h. Put shortly: as §1
Assay [4] has as its system Staphylococcus aureus. The assay can be described thus: Antibacterial activity against Staphylococcus aureus ATCC 700699 after 24 hrs by CLSI method. As to conditions: ATCC 700699, 24 h. Put shortly:
as §1

The structures appear in SMILES notation.

Consider `Cc1c2c(c3cc(C)n([C@@H](CC(C)C)C(=O)O)c(=O)c3c1O)C[C@@H](C(C)(C)O)CO2`, for which the MIC is more than 20 µM against L5178Y; more than 100 µM in the assay with Pseudomonas aeruginosa; more than 100 µM in the assay on Acinetobacter baumannii [1]; more than 100 µM in the assay with Acinetobacter baumannii [2]; more than 100 µM against Escherichia coli; more than 100 µM with Klebsiella pneumoniae. Moreover, the MIC with Staphylococcus aureus [3] and with Staphylococcus aureus [4] was more than 100 µM in each case.
As to `CCC(C)[C@@H](C(=O)O)n1c(C)cc2c3c(c(C)c(O)c2c1=O)OC[C@H](C(C)(C)O)C3` (stereo partly specified), the MIC against L5178Y is more than 20 µM; against Pseudomonas aeruginosa, more than 100 µM; in the assay with Acinetobacter baumannii [1], more than 100 µM; against Acinetobacter baumannii [2], more than 100 µM; in the assay with Escherichia coli, more than 100 µM; in the assay with Klebsiella pneumoniae it was more than 100 µM. Besides, the MIC in the assay on Staphylococcus aureus [3] and against Staphylococcus aureus [4] was more than 100 µM in each case.
